Experimental data from PMC4824005 (Nature structural & molecular biology, 2015).
Non-standard residues stand in square brackets, D forms with d. No end group written: not given here. *: point of attachment. Biotin = O=C1N[C@H]2[C@H](CS[C@H]2CCCCC(=O)*)N1; pY = N[C@@H](Cc1ccc(OP(=O)(O)O)cc1)C(=O)O; AHA = not defined here

Experiments:
[1] = tested on: Shc1 phosphorylated at Tyr239 and Tyr240 in MCF10A cells; experiment: Immunoblot of dual Shc1 phosphorylation in MCF10A cells; format: cell-based; conditions: dasatinib 250 or 500nM pretreatment 1 hour, then 1ng/mL EGF 3 min
Outline: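 MCF10A cells (STR-authenticated, mycoplasma-free) were kept in HuMEC medium and held 16 h in growth-factor-free medium before pretreatment with test compound and EGF stimulation. Cells were lysed in RIPA buffer containing protease and phosphatase inhibitors. Lysates were separated by SDS-PAGE, transferred to nitrocellulose and immunoblotted with phospho-Shc and total Shc antibodies.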

[2] = tested on: Src; experiment: HPLC and LC-MS/MS analysis of Src kinase reaction with Shc1 Y-Y peptide; format: biochemical; conditions: 5μM Src, 500μM Shc1 peptide, 1mM ATP
Outline: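 Recombinant Src (5μM final) was reacted with 500μM unmodified Shc1 peptide and 1mM ATP. Timed aliquots were EDTA-quenched, then run on C18 reversed-phase HPLC (0–30% acetonitrile/0.1% TFA over 30 min, 1.0 ml/min, A220), with peaks assigned from standards. The peak was analysed by nanoflow LC/MS/MS on an Orbitrap with CID and database search (FDR <1.5%, manual check). Site occupancy was taken from spectral counts per pTyr site.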

[3] = target: T1, EGFR (Homo sapiens, UniProt P00533); experiment: EGFR steady-state kinetics with Shc1 peptides; format: biochemical; conditions: peptide primed at Tyr240 vs unmodified peptide
Outline: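 Recombinant EGFR kinase domain (residues 696–1022) at 100nM was incubated with Shc1 Tyr239-region peptides carrying added C-terminal lysines (0–12mM) in 50mM Tris pH 7.5, 10mM MgCl₂, 10mM MnCl₂, 2mM DTT with 2μCi γ-³²P-ATP/reaction, 30 min at 30°. Reactions were spotted on P81 paper, washed with 75mM H₃PO₄ and scintillation-counted. Initial rates (<5% substrate consumed) were fitted to Michaelis–Menten by nonlinear least squares; three experiments, each in triplicate.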

[4] = target: T1, EGFR; experiment: HPLC and LC-MS/MS analysis of EGFR kinase reaction with Shc1 Y-Y peptide; format: biochemical; conditions: no pY-pY peptides detected in HPLC analysis of EGFR reaction (Fig. 2c)
[5] = tested on: Grb2; conditions: doubly phosphorylated (Tyr239 and Tyr240) Shc1; cited from earlier work

Cc1nc(Nc2ncc(C(=O)Nc3c(C)cccc3Cl)s2)cc(N2CCN(CCO)CC2)n1 [dasatinib, reference compound]
inhibition of EGF-induced dual phosphorylation of Shc1 [1]: almost completely abolished

PDHQYYNDAKKK [Y-Y]
product of Src phosphorylation by HPLC [2]: mono-phosphorylated peptides were the predominant product

PDHQYpYNDAKKK [Y-pY]
decrease of Km by priming phosphorylation [3]: approximately 4 fold

PDHQpYYNDAKKK [pY-Y]
further phosphorylation by EGFR [4]: not a substrate for further phosphorylation by EGFR

doubly phosphorylated Shc1: Shc1 doubly phosphorylated at Tyr239 and Tyr240, literature ref 31 ({Biotin-AHA}-DHQ[pY][pY]NDFPGKE; reading uncertain)
increase in affinity for Grb2 vs phosphorylation at Tyr239 alone [5]: 3 fold
